From ChEMBL document CHEMBL1141609, “Combinatorial synthesis of anilinoanthraquinone derivatives and evaluation as non-nucleotide-derived P2Y2 receptor antagonists” (Bioorg Med Chem Lett, 2008)

What was measured:
P2Y purinoceptor 2 [1] = molecular target: P2Y purinoceptor 2 (Mus musculus, UniProt P35383); assay: Antagonist activity at mouse P2Y2 receptor in mouse NG108-15 cells assessed as inhibition of UTP-induced calcium mobilization; format: functional, cell-based
Outline: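 Mouse P2Y2 receptor natively expressed in NG108-15 neuroblastoma x glioma hybrid cells. Calcium mobilization evoked by 3 uM UTP (ca. 50-80% of maximal effect) was read with the fluorescent Ca2+ dye Fura-2 on a fluorescence plate reader. IC50 was taken from inhibition of the UTP response.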

P2Y purinoceptor 2 [2] = molecular target: P2Y purinoceptor 2 (Homo sapiens, UniProt P41231); assay: Antagonist activity at human recombinant P2Y2 receptor in 1321N1 cells assessed as inhibition of UTP-induced calcium mobilization; format: functional, cell-based
Chain of P2Y purinoceptor 2 (Homo sapiens, UniProt P41231) (P41231 whole entry): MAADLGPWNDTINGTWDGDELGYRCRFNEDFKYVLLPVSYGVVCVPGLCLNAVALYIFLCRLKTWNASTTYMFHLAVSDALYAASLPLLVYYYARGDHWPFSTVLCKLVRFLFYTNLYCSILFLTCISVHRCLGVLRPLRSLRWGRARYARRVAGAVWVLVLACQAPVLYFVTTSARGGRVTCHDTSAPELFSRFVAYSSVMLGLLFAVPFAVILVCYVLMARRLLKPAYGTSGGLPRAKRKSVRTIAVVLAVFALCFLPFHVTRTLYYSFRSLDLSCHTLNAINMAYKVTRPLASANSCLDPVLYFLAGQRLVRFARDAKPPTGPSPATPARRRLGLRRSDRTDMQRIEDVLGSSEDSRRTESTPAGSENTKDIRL
Outline: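 Human P2Y2 receptor recombinantly expressed in 1321N1 astrocytoma cells. Calcium mobilization evoked by 1 uM UTP (ca. 50-80% of maximal effect) was read with the fluorescent Ca2+ dye Fura-2 on a fluorescence plate reader. IC50 was taken from inhibition of the UTP response.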

P2Y purinoceptor 6 = P2Y purinoceptor 6 (Rattus norvegicus, UniProt Q63371); assay: Antagonist activity at rat P2Y6 receptor; format: functional
Chain of P2Y purinoceptor 6 (Q63371 whole entry): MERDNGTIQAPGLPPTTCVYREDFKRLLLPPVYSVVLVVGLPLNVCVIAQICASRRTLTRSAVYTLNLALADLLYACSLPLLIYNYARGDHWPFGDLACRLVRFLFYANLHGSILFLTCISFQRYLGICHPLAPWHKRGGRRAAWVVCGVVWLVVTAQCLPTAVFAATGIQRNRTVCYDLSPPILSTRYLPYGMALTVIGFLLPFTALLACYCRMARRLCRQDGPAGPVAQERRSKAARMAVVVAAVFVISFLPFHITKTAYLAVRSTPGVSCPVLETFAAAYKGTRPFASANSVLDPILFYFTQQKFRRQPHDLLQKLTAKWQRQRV

P2Y purinoceptor 4 = P2Y purinoceptor 4 (Homo sapiens, UniProt P51582); assay: Antagonist activity at human P2Y4 receptor; format: functional
Chain of P2Y purinoceptor 4 (P51582 whole entry): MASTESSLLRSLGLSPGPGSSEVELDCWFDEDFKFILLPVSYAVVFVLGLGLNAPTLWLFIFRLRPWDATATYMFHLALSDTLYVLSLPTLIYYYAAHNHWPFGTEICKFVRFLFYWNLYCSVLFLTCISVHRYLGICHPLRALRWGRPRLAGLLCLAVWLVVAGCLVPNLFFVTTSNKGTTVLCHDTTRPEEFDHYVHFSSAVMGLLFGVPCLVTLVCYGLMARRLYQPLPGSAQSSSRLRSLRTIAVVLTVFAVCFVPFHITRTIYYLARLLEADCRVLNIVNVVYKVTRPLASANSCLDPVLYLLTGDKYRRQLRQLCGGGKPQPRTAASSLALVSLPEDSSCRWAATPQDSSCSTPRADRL

5'-nucleotidase = molecular target: T1, 5'-nucleotidase (Rattus norvegicus, UniProt P21588); assay: Inhibition of rat ecto-5'-nucleotidase
T1 sequence (P21588 whole entry): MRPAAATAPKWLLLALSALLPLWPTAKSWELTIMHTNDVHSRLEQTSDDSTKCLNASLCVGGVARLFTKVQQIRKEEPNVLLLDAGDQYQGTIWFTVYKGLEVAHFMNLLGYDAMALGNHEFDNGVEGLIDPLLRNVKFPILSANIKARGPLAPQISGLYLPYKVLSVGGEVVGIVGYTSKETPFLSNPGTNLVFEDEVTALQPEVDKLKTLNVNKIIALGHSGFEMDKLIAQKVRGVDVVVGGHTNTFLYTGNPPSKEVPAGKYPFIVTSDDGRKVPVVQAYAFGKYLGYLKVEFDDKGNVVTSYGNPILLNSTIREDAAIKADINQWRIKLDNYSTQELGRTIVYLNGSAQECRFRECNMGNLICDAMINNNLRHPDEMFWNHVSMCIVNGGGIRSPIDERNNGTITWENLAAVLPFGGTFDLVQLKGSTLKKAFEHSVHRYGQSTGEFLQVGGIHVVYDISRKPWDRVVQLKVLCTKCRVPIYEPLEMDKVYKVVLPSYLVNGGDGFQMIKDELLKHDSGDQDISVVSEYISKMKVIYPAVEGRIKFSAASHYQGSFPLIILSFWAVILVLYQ

[3] = molecular target: T2, Ectonucleoside triphosphate diphosphohydrolase 1 (Rattus norvegicus, UniProt P97687); assay: Inhibition of rat NTPDase 1
T2 sequence (P97687 whole entry): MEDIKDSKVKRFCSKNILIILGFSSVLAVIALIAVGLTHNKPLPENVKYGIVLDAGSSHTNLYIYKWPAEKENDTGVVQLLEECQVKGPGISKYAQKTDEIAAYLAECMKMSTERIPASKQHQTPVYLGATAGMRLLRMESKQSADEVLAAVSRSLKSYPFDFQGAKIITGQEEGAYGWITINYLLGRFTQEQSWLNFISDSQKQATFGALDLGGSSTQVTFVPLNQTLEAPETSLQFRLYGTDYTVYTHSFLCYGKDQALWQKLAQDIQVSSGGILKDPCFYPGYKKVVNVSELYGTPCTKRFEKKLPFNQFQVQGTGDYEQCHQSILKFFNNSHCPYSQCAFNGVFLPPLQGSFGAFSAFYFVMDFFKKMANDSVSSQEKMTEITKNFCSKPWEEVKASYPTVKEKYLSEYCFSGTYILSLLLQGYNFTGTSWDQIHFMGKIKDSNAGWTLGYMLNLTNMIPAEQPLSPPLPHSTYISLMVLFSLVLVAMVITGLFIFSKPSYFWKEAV

Chain of P2Y purinoceptor 2 (Mus musculus, UniProt P35383) (P35383 whole entry): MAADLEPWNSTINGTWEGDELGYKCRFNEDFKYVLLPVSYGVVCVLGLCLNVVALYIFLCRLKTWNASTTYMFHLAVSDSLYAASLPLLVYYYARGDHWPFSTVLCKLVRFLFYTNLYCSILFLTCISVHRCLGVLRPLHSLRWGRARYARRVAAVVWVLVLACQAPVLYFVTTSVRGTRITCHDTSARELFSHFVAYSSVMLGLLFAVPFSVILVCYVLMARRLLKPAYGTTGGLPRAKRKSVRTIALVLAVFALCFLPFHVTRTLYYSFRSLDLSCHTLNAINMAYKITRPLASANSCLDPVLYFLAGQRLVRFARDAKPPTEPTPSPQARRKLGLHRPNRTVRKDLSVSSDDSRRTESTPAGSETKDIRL

Question: For Nc1c(S(=O)(=O)O)cc(Nc2cccc(Cl)c2)c2c1C(=O)c1ccccc1C2=O, which IC50 (P2Y purinoceptor 2 [1]) is on record?
Answer: > 100 µM

Question: What about the IC50 (P2Y purinoceptor 2 [2]) of the same compound?
Answer: > 30 µM

Question: For COc1ccccc1Nc1cc(S(=O)(=O)O)c(N)c2c1C(=O)c1ccccc1C2=O, which IC50 (P2Y purinoceptor 2 [1]) is on record?
Answer: 9 µM

Question: What about the IC50 (P2Y purinoceptor 6) of the same compound?
Answer: > 100 µM

Question: And the IC50 (P2Y purinoceptor 4)?
Answer: 50 µM

Question: What about the Ki (5'-nucleotidase) of the same compound?
Answer: > 100 µM

Question: And the Ki [3]?
Answer: > 100 µM

Question: What about the IC50 (P2Y purinoceptor 2 [2]) of the same compound?
Answer: 9.82 µM

Question: How did the IC50 (P2Y purinoceptor 2 [1]) turn out when Cc1cccc(Nc2cc(S(=O)(=O)O)c(N)c3c2C(=O)c2ccccc2C3=O)c1C was run?
Answer: 14 µM

Question: And the IC50 (P2Y purinoceptor 2 [2])?
Answer: 7.95 µM

Question: For Nc1c(S(=O)(=O)O)cc(Nc2ccc(Nc3ccccc3)cc2)c2c1C(=O)c1ccccc1C2=O, which IC50 (P2Y purinoceptor 2 [2]) is on record?
Answer: 3.93 µM

Question: COc1ccc(Nc2cc(S(=O)(=O)O)c(N)c3c2C(=O)c2ccccc2C3=O)cc1 was tested. Which IC50 (P2Y purinoceptor 2 [1]) did it give?
Answer: 17 µM

Question: And the IC50 (P2Y purinoceptor 2 [2])?
Answer: 11.5 µM

Question: With CC(=O)Nc1ccc(Nc2cc(S(=O)(=O)O)c(N)c3c2C(=O)c2ccccc2C3=O)cc1 as the compound, how does the IC50 (P2Y purinoceptor 2 [1]) read?
Answer: 12 µM

Question: What about the IC50 (P2Y purinoceptor 2 [2]) of the same compound?
Answer: 5.81 µM

Question: For Cc1ccc(C)c(Nc2cc(S(=O)(=O)O)c(N)c3c2C(=O)c2ccccc2C3=O)c1, which IC50 (P2Y purinoceptor 2 [1]) is on record?
Answer: 17 µM

Question: What about the IC50 (P2Y purinoceptor 2 [2]) of the same compound?
Answer: 30.3 µM

Question: For CC(=O)c1ccc(Nc2cc(S(=O)(=O)O)c(N)c3c2C(=O)c2ccccc2C3=O)cc1, which IC50 (P2Y purinoceptor 2 [1]) is on record?
Answer: > 100 µM

Question: For Cc1cccc(Nc2cc(S(=O)(=O)O)c(N)c3c2C(=O)c2ccccc2C3=O)c1, which IC50 (P2Y purinoceptor 2 [1]) is on record?
Answer: 22 µM

Question: And the IC50 (P2Y purinoceptor 2 [2])?
Answer: 3.04 µM

Question: For CCOc1ccc(Nc2cc(S(=O)(=O)O)c(N)c3c2C(=O)c2ccccc2C3=O)cc1, which IC50 (P2Y purinoceptor 2 [1]) is on record?
Answer: 9 µM

Question: What about the IC50 (P2Y purinoceptor 2 [2]) of the same compound?
Answer: 11.5 µM

Question: For Cc1ccc(Nc2cc(S(=O)(=O)O)c(N)c3c2C(=O)c2ccccc2C3=O)cc1, which IC50 (P2Y purinoceptor 2 [1]) is on record?
Answer: 27 µM

Question: What about the IC50 (P2Y purinoceptor 2 [2]) of the same compound?
Answer: 24.9 µM

Question: Cc1ccc(Nc2cc(S(=O)(=O)O)c(N)c3c2C(=O)c2ccccc2C3=O)c(C)c1 was tested. Which IC50 (P2Y purinoceptor 2 [1]) did it give?
Answer: 9 µM

Question: What about the IC50 (P2Y purinoceptor 2 [2]) of the same compound?
Answer: 5.43 µM

Question: For Nc1c(S(=O)(=O)O)cc(Nc2ccc(Cl)cc2)c2c1C(=O)c1ccccc1C2=O, which IC50 (P2Y purinoceptor 2 [2]) is on record?
Answer: 5.31 µM

Question: With Nc1c(S(=O)(=O)O)cc(Nc2cccc([N+](=O)[O-])c2)c2c1C(=O)c1ccccc1C2=O as the compound, how does the IC50 (P2Y purinoceptor 2 [1]) read?
Answer: > 100 µM

Question: Which results are given for Nc1c(S(=O)(=O)O)cc(Nc2ccc(Nc3nc(Cl)nc(Nc4cccc(S(=O)(=O)O)c4)n3)c(S(=O)(=O)O)c2)c2c1C(=O)c1ccccc1C2=O [RB 2]?
Answer: IC50 (P2Y purinoceptor 2 [1]): 5 µM; IC50 (P2Y purinoceptor 2 [2]): 1.85 µM

Question: What does the source list for CCOc1ccccc1Nc1cc(S(=O)(=O)O)c(N)c2c1C(=O)c1ccccc1C2=O?
Answer: IC50 (P2Y purinoceptor 2 [1]): 17 µM; IC50 (P2Y purinoceptor 2 [2]): 15 µM

Question: With Nc1c(S(=O)(=O)O)cc(Br)c2c1C(=O)c1ccccc1C2=O [BROMAMINIC ACID] as the compound, how does the IC50 (P2Y purinoceptor 2 [1]) read?
Answer: > 100 µM

Question: CCc1ccccc1Nc1cc(S(=O)(=O)O)c(N)c2c1C(=O)c1ccccc1C2=O was tested. Which IC50 (P2Y purinoceptor 2 [1]) did it give?
Answer: 24 µM

Question: And the IC50 (P2Y purinoceptor 2 [2])?
Answer: 9.26 µM

Question: Which results are given for Cc1ccccc1Nc1cc(S(=O)(=O)O)c(N)c2c1C(=O)c1ccccc1C2=O?
Answer: IC50 (P2Y purinoceptor 2 [1]): 10 µM; IC50 (P2Y purinoceptor 2 [2]): 16.2 µM
